Bioassay records from PubChem.
In the library only some 2.7% were active in any assay of this set; here they are far more common.
p97 inhibitor: inhibitors of human p97 ATPase. P55072. recombinant p97 ATPase, Kinase-Glo ATP luminescence, 3 h. inhibition, % at 8 µM. 220,000 compounds, 0.42% hits. AID 1481; in the data active = inhibition above about 15%;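 also: 0% = DMSO vehicle and 100% = wells lacking enzyme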
Target sequence (P55072 whole entry, looked up): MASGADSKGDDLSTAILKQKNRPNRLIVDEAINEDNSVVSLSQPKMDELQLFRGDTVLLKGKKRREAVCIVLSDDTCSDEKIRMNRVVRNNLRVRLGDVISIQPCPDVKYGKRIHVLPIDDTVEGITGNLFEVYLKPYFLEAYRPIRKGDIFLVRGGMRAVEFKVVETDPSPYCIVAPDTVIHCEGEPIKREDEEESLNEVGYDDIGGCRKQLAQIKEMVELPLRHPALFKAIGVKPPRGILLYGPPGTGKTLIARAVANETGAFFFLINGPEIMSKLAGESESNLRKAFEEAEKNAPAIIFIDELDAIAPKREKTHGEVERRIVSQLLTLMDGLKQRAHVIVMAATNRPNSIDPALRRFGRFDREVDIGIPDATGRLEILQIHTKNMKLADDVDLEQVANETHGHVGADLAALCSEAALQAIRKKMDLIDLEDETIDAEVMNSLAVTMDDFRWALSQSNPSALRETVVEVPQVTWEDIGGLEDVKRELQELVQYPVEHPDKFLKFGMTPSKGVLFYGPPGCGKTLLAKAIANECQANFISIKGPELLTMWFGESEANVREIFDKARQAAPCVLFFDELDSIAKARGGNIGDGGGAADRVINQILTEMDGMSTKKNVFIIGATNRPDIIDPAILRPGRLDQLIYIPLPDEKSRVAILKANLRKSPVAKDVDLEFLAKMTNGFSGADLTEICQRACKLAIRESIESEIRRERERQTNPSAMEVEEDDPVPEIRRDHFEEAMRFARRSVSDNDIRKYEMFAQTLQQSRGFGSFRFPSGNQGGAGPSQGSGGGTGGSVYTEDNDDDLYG
Wee1 degr inh: blocks degradation of human Wee1 kinase; P30291; HeLa Luc-Wee1K328M stability, luciferase luminescence; 100% = proteasome inhibitor MG132 effect; reporter increase, % at 5 µM; 220,000 compounds, 1.2% hits;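 active = activation above the mean of all tested compounds plus 3 SD, set per screening run, cut at about 8.8% in these data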;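 also: cells exposed to compound for 20 h before luminescence read; 0% = DMSO alone and 100% = MG132 at 30 µM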
L929 necroptosis: blocks zVAD induced death of L929 cells; viability rescue, % at 10 µM; L929 zVAD necroptosis rescue, ATP luminescence, 24 h; with zVAD 60 µM; 220,000 compounds, 0.38% hits;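 active = activation, scaled between plate controls, above about 75%, limit read from the data; inactive = activation under that limit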;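 also: 0% = zVAD with DMSO and 100% = DMSO alone without zVAD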
TNF necrop inh: blocks TNF-alpha induced death of Jurkat FADD-/- cells. Jurkat FADD-/- TNF necroptosis rescue, ATP luminescence, 24 h; 0 = TNF only, 100 = no-TNF cells. activation (protection from cell death), % at 10 µM. 220,000 compounds, 0.068% hits. AID 463075;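 active = activation, meaning protection from cell death, of at least 50% relative to plate controls; inactive = activation below 50%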;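 also: necroptosis triggered by 40 ng/mL TNF-alpha added together with compound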
PfM18AAP inh-1: blocks P. falciparum M18 aspartyl aminopeptidase; recombinant PfM18AAP, H-Glu-NHMec fluorogenic cleavage; inhibition, % at 7.35 µM; 290,000 compounds, 1.2% hits; AID 1822;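 active = inhibition above the campaign mean inhibition over all tested compounds plus 3 SD, cut at about 28% in these data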;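 also: 0% = plate median of test compound wells and 100% = 2 mM ZnCl2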
RBBP9 inhibitor: inhibitors of human serine hydrolase RBBP9 | O75884 | recombinant RBBP9, FP-Rh probe fluorescence polarization | inhibition, % at 7.94 µM | 220,000 compounds, 0.2% hits | AID 1515;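 active = inhibition above the campaign mean of all tested compounds plus 3 SD, cut at about 14% in these data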;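 also: plate controls were DMSO wells with RBBP9 for no effect and wells lacking RBBP9 protein for full effect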
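Measured by: FP readout at 525/598 nm; material: recombinant human RBBP9; also added: Serine-hydrolase probe FP-Rh, 375 nM pre-mixing; medium: Tris buffer pH 8.0, NaCl, Pluronic; replication: one well per compound; doses: one concentration, 7.94 µM nominal, 0.794% DMSO; timing: preincubation 30 min plus labeling 45 min at 25 °C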
PfM18AAP inh-2: confirmation of Plasmodium falciparum M18 aspartyl aminopeptidase inhibitors; inhibition, % at 7.35 µM; recombinant PfM18AAP, H-Glu-NHMec fluorogenic cleavage; shares compounds with PfM18AAP inh-1; 2,400 compounds, 28% hits; AID 2170;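 active = mean inhibition over replicate wells above the hit cutoff set for the earlier primary screen, cut at about 29% in these data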;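 also: 0% = median of test compound wells and 100% = 2 mM ZnCl2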
CTSL1 counter: Cathepsin L (human) inhibition, confirmation. inhibition, % at 5.96 µM. shares compounds with PfM18AAP inh-1. 2,400 tested, under 10 active. AID 2178. purified cathepsin L1, Z-Leu-Arg-MCA fluorescence;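 active = average inhibition across replicates above the hit cutoff set in the earlier primary screen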;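 also: 0% = median of test compound wells and 100% = Z-Phe-Ala-diazomethylketone 1 µM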
An asterisk follows results filed as active; / = not tested or not shown.

SMILES | p97 inhibitor | Wee1 degr inh | L929 necroptosis | TNF necrop inh | PfM18AAP inh-1 | RBBP9 inhibitor | PfM18AAP inh-2 | CTSL1 counter
N#CC1=C(N)SC(N)=C(C#N)C1c1cccc(Oc2ccccc2)c1 | 5 | -1 | 0 | 0 | 3 | -19 | / | /
Cc1cccc(Nc2nc(NCCCN3CCOCC3)nc(N)c2[N+](=O)[O-])c1 | -1 | 0 | 0 | 3 | 0 | -8 | / | /
CSc1nc(-c2ccc(C)cc2)[nH]c1S(=O)(=O)c1ccccc1 | 5 | 1 | 1 | 0 | 3 | -6 | / | /
O=C(CN(C(=O)CNC(=O)c1cccs1)c1ccc(F)cc1)NC1CCCCC1 | / | / | / | / | 1 | / | / | /
N#C/C(=C\c1ccc(O)c(O)c1)C(=O)Nc1cccc2ncccc12 | / | / | / | / | 63* | / | 30* | 3
COc1ccc(N/C=C2\C(=O)CCc3c2oc2cc(Cl)c(O)c(Cl)c32)cc1 | 5 | -3 | 1 | 3 | 23 | -2 | 10 | -2
O=C(NNc1nc2ccccc2s1)C1CC1 | 6 | -1 | 0 | -1 | 56* | -3 | 24 | -3
Cc1cc(C)cc(NCc2cc3c(cc2[N+](=O)[O-])OCO3)c1 | -1 | -2 | 0 | -6 | 14 | -2 | / | /
CC1(C)CC(=O)C(C(C2=C(O)CC(C)(C)CC2=O)c2ccc(O)c([N+](=O)[O-])c2)=C(O)C1 | 6 | -5 | 1 | 0 | 3 | 2 | / | /
COc1cc(C2C(C#N)=C(N)OC3=C2C(=O)CCC3)c([N+](=O)[O-])cc1OC (centres undefined) | 8 | -1 | 0 | -1 | 40* | -4 | -20 | 2
Cn1cc(Br)c(NS(=O)(=O)c2ccc(Cl)s2)n1 | 10 | 7 | 1 | 2 | -14 | 1 | / | /
NS(=O)(=O)c1ccc(-c2ccc(/C=C3\NC(=S)NC3=O)o2)cc1 | / | / | / | / | 37* | / | 12 | -1
C(#CCN1CCCC1)CC(c1ccccc1)c1ccccc1 | -3 | -3 | 0 | 2 | -15 | -2 | / | /
O=C(Nn1cnnc1)c1cc(Cl)cc(Cl)c1 | / | / | / | / | 47* | / | 32* | -7
COc1cccc(NC(=O)C(OC(=O)/C=C/c2ccc3c(c2)OCO3)c2ccccc2)c1 (centres undefined) | -5 | -1 | 0 | 2 | 32* | -31 | -38 | -7
O=C1c2cccc([N+](=O)[O-])c2C(=O)N1CCO | -1 | -2 | 4 | 2 | -10 | -8 | / | /
CCNC(=S)NNc1nc(N2CCOCC2)nc(N2CCOCC2)n1 | -7 | -2 | -1 | 0 | 47* | -7 | 30* | -1
Cc1nc(N/N=C/c2ccc(O)cc2O)cc(N2CCOCC2)n1 | / | / | / | / | 49* | / | 34* | 1
O=C(CN(C(=O)Cn1nnc(-c2cccs2)n1)c1ccc2c(c1)OCCO2)NCC1CCCO1 (centres undefined) | 4 | 0 | 0 | 1 | -8 | -7 | / | /
Cn1c(=O)[nH]c(=O)c2c1[nH]c(=S)n2Cc1ccc(Cl)cc1 | / | / | / | / | 48* | / | 16 | 3
COCCCN1C(=O)/C(=C\c2ccc3c(c2)OCO3)C(C(=O)OC)=C1C | 4 | 1 | 0 | 1 | 52* | -9 | -27 | 3
Oc1ccc(-c2nc3ccc4ccccc4c3c3c2CCC3)cc1O | 7 | 9.5* | 69 | -9 | 47* | -23 | 32* | -1
Cc1n[nH]c(=S)n(NC(=O)CC(=O)Nn2c(=S)[nH]nc(C)c2=O)c1=O | 1 | -4 | 1 | 0 | 42* | -9 | 7 | -2
C/C(=N\Nc1ccc2nncn2n1)c1cccs1 | 2 | -2 | 2 | 2 | 40* | -4 | -16 | 0
COc1ccccc1NS(=O)(=O)c1cccc(-n2c(O)c(C=Nc3ccccc3C(=O)O)c3ccccc3c2=O)c1 | -7 | 2 | 0 | -10 | -2 | -6 | / | /
N#Cc1c(-c2ccccc2)cc(-c2ccccc2)nc1SCC(=O)NCC(=O)O | 7 | -3 | 0 | 2 | 38* | -3 | -11 | 3
Cc1cccc(NC(=O)c2ccccc2NC(=O)c2ccccc2)n1 | / | / | / | / | -9 | / | / | /
